The text below walks through data of ChEMBL document CHEMBL1135995, “Structure-activity relationships of methoctramine-related polyamines as muscular nicotinic receptor noncompetitive antagonists. 3. Effect of inserting the tetraamine backbone into a macrocyclic structure” (J Med Chem, 2002).

A short description of experiment [1]: Antagonist activity against Nicotinic acetylcholine receptor (nAChR) of isolated Frog rectus Abdominis Muscle. In kind it is functional, tissue-based. The following applies: Amphibia.
In experiment [2] the target is Muscarinic acetylcholine receptor M3 (Cavia porcellus) (UniProt Q8VH26). Nature of the experiment: Antagonist activity against Muscarinic acetylcholine receptor M3 of isolated Guinea Pig Longitudinal ileum. In kind it is functional, tissue-based. A digest of the protocol:
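Guinea pig terminal ileum longitudinal muscle (2 cm segments) in PSS, with tension recorded isotonically. After ≥30 min equilibration, APE curves (0.01-0.5 µM) were run at 30 min intervals, the second serving as control. A new curve followed 60 min antagonist incubation, with the antagonist at a single 5 µM concentration in triplicate. EC50 was estimated graphically, with untreated parallel tissues as controls.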

Experiment [3] relates to Muscarinic acetylcholine receptor M2 (Cavia porcellus). As to the kind of experiment: Antagonist activity against Muscarinic acetylcholine receptor M2 of isolated Guinea Pig Left artium.
In experiment [4] the target is Acetylcholine receptor (Torpedo californica) (UniProt P02710+P02712+P02718+P02714). Nature of the experiment: Antagonist activity against Nicotinic acetylcholine receptor (nAChR) of isolated Torpedo. Type of experiment: functional. Summed up: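 Ethidium fluorescence displacement used nAChR-rich membranes from frozen Torpedo californica electric organ (1 µM receptor) with ethidium 7 µM and carbachol 1 mM in 50 mM NaPi, pH 7.4. Competing ligand was added stepwise, with excitation at 480 nm and emission read at 540-740 nm. Kapp was derived by a logarithmic formula (Herz et al.).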

A further experiment has as its target Acetylcholinesterase (Homo sapiens, UniProt P22303). As to the kind of experiment: Inhibitory activity on Acetylcholinesterase (AChE) from human erythrocytes.
For experiment [5], the target named is T1, Acetylcholine receptor subunit delta (Torpedo californica) (UniProt P02718).
T1 sequence (whole entry): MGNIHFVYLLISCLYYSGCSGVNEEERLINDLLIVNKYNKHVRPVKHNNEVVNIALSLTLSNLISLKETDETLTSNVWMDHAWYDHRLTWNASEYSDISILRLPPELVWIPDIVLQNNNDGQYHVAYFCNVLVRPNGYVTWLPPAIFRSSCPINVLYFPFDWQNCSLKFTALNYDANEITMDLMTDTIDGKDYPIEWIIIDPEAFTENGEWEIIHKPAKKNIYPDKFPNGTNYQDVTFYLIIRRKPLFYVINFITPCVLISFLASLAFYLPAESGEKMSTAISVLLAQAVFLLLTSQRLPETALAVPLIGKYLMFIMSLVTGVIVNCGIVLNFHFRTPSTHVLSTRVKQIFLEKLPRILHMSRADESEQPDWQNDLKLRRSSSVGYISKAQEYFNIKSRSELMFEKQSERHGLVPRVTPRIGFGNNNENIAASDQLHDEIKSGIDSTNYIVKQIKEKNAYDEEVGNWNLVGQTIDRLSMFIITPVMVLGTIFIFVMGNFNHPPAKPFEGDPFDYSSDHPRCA
Conditions: fish.

Structures are written as SMILES.

Acetylcholinesterase, sequence (P22303 whole entry): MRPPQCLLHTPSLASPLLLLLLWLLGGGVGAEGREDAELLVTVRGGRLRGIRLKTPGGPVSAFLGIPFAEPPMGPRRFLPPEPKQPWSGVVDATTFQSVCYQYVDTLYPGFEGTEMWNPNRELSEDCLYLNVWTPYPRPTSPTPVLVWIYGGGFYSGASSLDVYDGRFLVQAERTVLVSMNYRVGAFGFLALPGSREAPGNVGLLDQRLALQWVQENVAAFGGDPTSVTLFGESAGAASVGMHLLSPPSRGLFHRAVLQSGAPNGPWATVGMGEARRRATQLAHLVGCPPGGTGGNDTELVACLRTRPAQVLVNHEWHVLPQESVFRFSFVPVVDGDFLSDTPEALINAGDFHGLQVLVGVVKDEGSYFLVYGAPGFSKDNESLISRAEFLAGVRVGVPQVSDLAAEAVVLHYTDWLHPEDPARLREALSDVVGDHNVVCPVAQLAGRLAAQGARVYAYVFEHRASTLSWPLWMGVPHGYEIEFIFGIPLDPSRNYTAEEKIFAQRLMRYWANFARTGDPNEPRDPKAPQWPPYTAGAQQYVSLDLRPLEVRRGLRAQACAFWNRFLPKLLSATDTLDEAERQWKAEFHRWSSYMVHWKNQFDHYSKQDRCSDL
Muscarinic acetylcholine receptor M3 (Cavia porcellus), sequence (Q8VH26 1-587): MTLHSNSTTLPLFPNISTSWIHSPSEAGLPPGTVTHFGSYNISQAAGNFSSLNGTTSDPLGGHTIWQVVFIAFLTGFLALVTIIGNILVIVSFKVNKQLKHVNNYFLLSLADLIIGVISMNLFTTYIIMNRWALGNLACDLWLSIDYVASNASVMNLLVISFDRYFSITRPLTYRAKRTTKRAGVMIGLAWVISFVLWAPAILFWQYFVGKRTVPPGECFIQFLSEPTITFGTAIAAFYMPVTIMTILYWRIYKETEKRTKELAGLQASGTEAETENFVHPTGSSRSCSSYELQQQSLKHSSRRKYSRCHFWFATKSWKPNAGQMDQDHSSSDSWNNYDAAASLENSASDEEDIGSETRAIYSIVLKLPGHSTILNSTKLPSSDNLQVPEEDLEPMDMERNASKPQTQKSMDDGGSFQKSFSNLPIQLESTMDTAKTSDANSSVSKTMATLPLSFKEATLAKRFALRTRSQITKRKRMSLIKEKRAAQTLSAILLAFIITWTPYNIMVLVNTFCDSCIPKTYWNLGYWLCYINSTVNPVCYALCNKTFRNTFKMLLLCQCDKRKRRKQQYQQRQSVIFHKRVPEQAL

As to `COc1ccccc1CNCCCCCCNCc1ccc(-c2ccc(-c3ccc(CNCCCCCCNCc4ccccc4OC)cc3)cc2)cc1`, in experiment [1], the 50% inhibitory concentration (IC50) was 501 nM. Besides, the pKB in experiment [2] and in experiment [3] was < 5 each time. For the same compound, in experiment [4], the pKapp turned out to be 6.35.

As for `COc1ccccc1CN1CCCCCCCCN(Cc2ccccc2OC)C(=O)CCCCCNCc2ccc(cc2)-c2ccc(cc2)CNCCCCCC1=O`, the results for the IC50 (in experiment [1]; against Acetylcholinesterase) were 589 nM and 3390 nM, respectively. In addition, the pKB in experiment [2] and in experiment [3] was < 5 throughout. In experiment [4], this compound showed a pKapp of 6.64.

In the case of `COc1ccccc1CN(C)CCCCCC(=O)N(C)CCCCCCCCN(C)C(=O)CCCCCN(C)Cc1ccccc1OC`, the pKB in experiment [2] turned out to be 5.55; in experiment [3] it was 6.39. Also, the pKapp in experiment [4] stood at 4.99.

Turning to `COc1ccccc1CN1CCCCCCCCN(Cc2ccccc2OC)C(=O)CCCCCNCc2ccc(cc2)CNCCCCCC1=O`, the IC50 in experiment [1] was 170 nM; at Acetylcholinesterase, 1410 nM. The pKB in experiment [2] and in experiment [3] was < 5 throughout. In experiment [4], the pKapp was 6.47.

With `COc1ccccc1CN1CCCCCCCCN(Cc2ccccc2OC)CCCCCCNCc2ccc(cc2)Cc2ccc(cc2)CNCCCCCC1`, in experiment [1], half-maximal inhibition (IC50) required 191 nM. The negative logarithm of the KB (pKB) in experiment [2] was < 5. This compound also displayed a pKapp in experiment [4] of 6.26.

For the compound `COc1ccccc1CN1CCCCCCCCN(Cc2ccccc2OC)CCCCCCNCc2ccc(cc2)CNCCCCCC1`, it took 324 nM to reach half-maximal inhibition in experiment [1] (IC50). The compound further showed a pKapp in experiment [5] of 6.01.

With `COc1ccccc1CN1CCCCCCCCN(Cc2ccccc2OC)CCCCCCNCc2ccc(cc2)-c2ccc(cc2)CNCCCCCC1`, in experiment [1], the midpoint of inhibition, the IC50, lay at 1200 nM. The compound also showed a pKapp in experiment [5] of 5.48.

The compound `COc1ccccc1CNCCCCCCNCCCCCCCCNCCCCCCNCc1ccccc1OC` [METHOCTRAMINE] gave an IC50 in experiment [1] of 1170 nM. Besides, the pKB in experiment [2] came out at 6.14. Besides, in experiment [4], the pKapp was 6.21.

As for `COc1ccccc1CN(CCCCCCCCN(Cc1ccccc1OC)C(=O)CCCCCN)C(=O)CCCCCN`, the IC50 in experiment [1] is 158 nM; at Acetylcholinesterase, 33100 nM. Moreover, in experiment [4], the pKapp is 6.46.

With `CN1CCCCCCCCN(C)CCCCCCNCc2ccc(cc2)-c2ccc(cc2)CNCCCCCC1`, the IC50 in experiment [1] is 4270 nM. The pKapp in experiment [4] was < 4.

Take `COc1ccccc1CN1CCCCCCN(C)CCCCCCCCN(C)CCCCCCN(Cc2ccccc2OC)Cc2ccc(cc2)Cc2ccc(cc2)C1`: in experiment [1], the IC50 is 229 nM. Besides, the pKB in experiment [2] and in experiment [3] was < 5 in each case. Besides, the pKapp in experiment [4] worked out at 6.21.

In turn, `COc1ccccc1CN1CCCCCCN(C)CCCCCCCCN(C)CCCCCCN(Cc2ccccc2OC)Cc2ccc(cc2)-c2ccc(cc2)C1` gave an IC50 in experiment [1] of 447 nM. This compound also showed a pKapp in experiment [4] of 6.35.

For `COc1ccccc1CN1CCCCCCN(C)CCCCCCCCN(C)CCCCCCN(Cc2ccccc2OC)Cc2ccc(cc2)C1`, the IC50 in experiment [1] was 3470 nM. Besides, in experiment [4], the pKapp came to 6.43.

On to `COc1ccccc1CN1CCCCCC(=O)N(C)CCCCCCCCN(C)C(=O)CCCCCN(Cc2ccccc2OC)Cc2ccc(cc2)-c2ccc(cc2)C1`, for which the IC50 in experiment [1] was 525 nM; against Acetylcholinesterase, 53700 nM. Moreover, the pKapp in experiment [4] came to 5.1.

`COc1ccccc1CN(CCCCCCN)CCCCCCCCN(CCCCCCN)Cc1ccccc1OC` showed an IC50 in experiment [1] of 331 nM. In experiment [5], the pKapp was 6.4.

With `COc1ccccc1CNCCCCCCNCCCCCCCCCCCCNCCCCCCNCc1ccccc1OC`, the pKB in experiment [2] was determined as 5.98; in experiment [3] it was 7.35. The compound further gave a pKapp in experiment [4] of 5.66.

One may read the IC50 as the concentration needed to halve the response being measured. Read a low IC50 as greater potency. One may read the pKB as the KB on a negative log10 scale, so that one unit is a factor of ten. Low values mean a large KB, high ones a small KB.
